Assay [1] deals with CHO. Kind of assay: Radiosensitizing activity against chinese hamster cells was determined in the presence of the sensitizer under nitrogen at a concentration of 1.0 mM. Format: functional, Cricetulus griseus. Summed up:
(§1)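 V-79 Chinese hamster monolayers (exponentially growing, MEM with 15% fetal calf serum), about 200 cells per dish. Made hypoxic by purging sealed containers with 95% N2/5% CO2 for 1 h. Drug at maximum nontoxic concentration (1 mM or less) for 2 h at 37 °C. Cobalt-60 irradiation, 1400 rad, at room temperature. Medium replaced, colonies counted after 6 days; % survival.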

For the next assay, the system named is V79. The experiment in a line: Inhibitory activity against hypoxic Chinese hamster cells(V-79) in culture by colony formation assay. The settings on record: Cricetulus griseus, read-out: ED50 (the source's name). The class given is functional.
Assay [2] is described as follows: Sensitizer enhancement ratio was determined by dividing the Do value obtained from the control radiation survival curve by the Do value obtained from the radiation survival curve. The class given is functional.
Assay [3] deals with CHO. Kind of assay: Radiosensitizing activity against chinese hamster cells was determined in the presence of the sensitizer under nitrogen at a concentration of 0.010 mM. Format: functional, Cricetulus griseus. In a few lines: as §1
Assay [4] can be described thus: Sensitizer enhancement ratio(SER) was determined. The class given is functional.

As for `COCC(O)Cn1c(C(F)(F)F)nc2ccc([N+](=O)[O-])cc21` (stereo unspecified), the Survivals with CHO [1] was 17.6%. Besides, the EC50 with V79 was found to be 3000 µM. Also, in assay [2], the SER was 1.2.

For `COCC(O)Cn1c(S(C)(=O)=O)nc2ccccc21` (stereo unspecified), the Survivals with CHO [1] is on record as 25.8%. In the assay on V79, the EC50 came out at 3200 µM. In assay [2], the SER is 1.

On to `CCOC(=O)Cn1c([N+](=O)[O-])nc2ccc([N+](=O)[O-])cc21`, for which, in the assay on CHO [3], the Survivals is 22.9%. Besides, the EC50 in the assay with V79 worked out at 6 µM. Moreover, in assay [4], the SER stood at 1.

For the molecule `COCC(O)Cn1c(C(C)=O)nc2cc([N+](=O)[O-])ccc21` (stereo unspecified), the Survivals in the assay with CHO [1] is given as 11.3%. Moreover, the EC50 with V79 was above 5000 µM. Also, the SER in assay [2] is 1.2.

Turning to `COCC(O)Cn1c(C(F)(F)F)nc2ccccc21` (stereo unspecified), the Survivals in the assay with CHO [1] was found to be 22%. Moreover, in the assay on V79, the EC50 was above 5000 µM. In assay [2], the SER was determined as 1.1.

`CCOC(=O)Cn1c([N+](=O)[O-])nc2ccccc21`: in the assay on CHO [1], the Survivals is recorded as 2.7%. For the same molecule, in the assay on V79, the EC50 came to 300 µM. Besides, the SER in assay [2] was determined as 2.3.

As to `COCC(O)Cn1c(C#N)nc2ccccc21` (stereo unspecified), in the assay with CHO [1], the Survivals turned out to be 23%. For the same molecule, the EC50 in the assay with V79 stood at 1200 µM. Also, in assay [2], the SER was 1.

Take `COCC(O)Cn1c(C(C)=O)nc2ccccc21` (stereo unspecified): the Survivals in the assay with CHO [1] was 23%. Further, in the assay with V79, the EC50 was above 5000 µM. The SER in assay [2] amounted to 1.

For the molecule `CCOC(=O)Cn1c([N+](=O)[O-])nc2cc([N+](=O)[O-])ccc21`, the Survivals in the assay with CHO [1] was found to be 26.7%. In the assay on V79, the EC50 was found to be 16 µM. Moreover, in assay [4], the SER worked out at 1.

Consider `COCC(O)Cn1c(C(N)=O)nc2ccccc21` (stereo unspecified), for which the Survivals with CHO [1] came out at 21%. Further, the EC50 in the assay on V79 was above 5000 µM. For the same molecule, in assay [2], the SER turned out to be 1.1.

For the molecule `COCC(O)Cn1c([N+](=O)[O-])nc2ccccc21` (stereo unspecified), the Survivals in the assay with CHO [1] was 9.4%. Besides, the EC50 in the assay on V79 was 4800 µM. Besides, in assay [2], the SER came to 2.

Turning to `COCC(O)Cn1c(C(F)(F)F)nc2cc([N+](=O)[O-])ccc21` (stereo unspecified), in the assay with CHO [1], the Survivals was 13.8%. In addition, the EC50 in the assay on V79 was above 5000 µM. Further, in assay [2], the SER amounted to 1.4.
